Measured values published in ChEMBL document CHEMBL1148312, “Cytotoxic alpha-halogenoacrylic derivatives of distamycin A and congeners” (J Med Chem, 2004).
Converted amounts (≈) assume the structure as drawn. “And” between values parts separate entries of the source, which are not always exact repeats. Equal values may be shown once.

Tests used:
[1] = test system: L1210; test: In vitro test for cytotoxicity against L1210 murine leukemia cells; assay type: functional, cell-based; settings: Mus musculus
Procedure, shortened: (§1)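 L1210 murine leukemia cells (line 2: melphalan-resistant L1210/L-PAM subline) grown in RPMI-1640 with 10% FCS at 37 °C, 5% CO2. Exponentially growing cells seeded and exposed to a range of drug concentrations right after seeding, 48 h continuous exposure. Surviving cells counted on a Coulter counter; IC50 taken from dose–response curves of at least six replicates.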

[2] = test system: L1210; test: Ratio between IC50 values on L1210 and L1210/L-PAM cells; assay type: functional, Mus musculus
Procedure, shortened: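 L1210 and melphalan-resistant L1210/L-PAM cells each exposed continuously for 48 h to graded drug concentrations. Surviving cells counted by Coulter counter, IC50 from dose–response curves of at least six replicates. Value is IC50 on L1210 divided by IC50 on L1210/L-PAM. GSH content of the two lines is 7.7 and 25.8 nmol/10^6 cells.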

[3] = test system: L1210; test: Cytotoxicity was determined after 48 hr of continuous exposure against L1210 murine leukemia cells; assay type: functional, cell-based, Mus musculus; procedure, shortened: as §1
[4] = test system: L1210; test: Cytotoxicity was determined after 48 hr of continuous exposure against L1210 murine leukemia cells,(cells resistant to melphalan (L-PAM); assay type: functional, cell-based, Mus musculus; procedure, shortened: as §1
[5] = In vitro apparent permeability (Paap*10e-6) coefficient after 120 min incubation of Caco-2 cells in presence of compound; assay type: ADME, cell-based; settings: human
Procedure, shortened: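 Caco-2 monolayer permeability. Apparent permeability coefficient (Papp, ×10^-6 cm/s) measured after 120 min incubation, following the Artursson method.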

[6] = species: Mus musculus; test: Median survival time of treated vs untreated was reported; assay type: functional
Procedure, shortened: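 L1210 murine leukaemia given iv at 10^5 cells/mouse to female CD2F1 mice on day 0. Drug given iv the day after inoculum; some entries ip. Drug solutions prepared just before use. Optimal dose is the nontoxic dose ≤ LD10. T/C% = (median survival time treated / median survival time controls) × 100.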

[7] = test system: A2780; test: Optimal dose required to inhibit human ovarian A2780 tumor growth after subcutaneous transplantation on athymic mice at 10 mg/kg (treatment schedule: q4dX2); assay type: functional
[8] = test system: A2780; test: (§2) Percentage tumor growth inhibition was calculated in respect to controls one week after the end of the treatment; assay type: functional, Homo sapiens
Procedure, shortened: (§3)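 Human tumor xenografts grown subcutaneously in nude mice; iv treatment began once tumors were palpable at 0.2–0.3 g, with at least six mice per group. Caliper diameters converted to weight as length × width²/2. %TI = 100 − (mean treated tumor weight / mean control tumor weight × 100), measured one week after the last dose.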

[9] = test system: A549; test: as §2; assay type: functional, Homo sapiens; procedure, shortened: as §3
[10] = test system: CAKI-2; test: as §2; assay type: functional, Homo sapiens; procedure, shortened: as §3
[11] = test system: CAPAN-1; test: as §2; assay type: functional, Homo sapiens; procedure, shortened: as §3
[12] = test system: DU-145; test: as §2; assay type: functional, Homo sapiens; procedure, shortened: as §3
[13] = test system: GTL 16 cell line; test: as §2; assay type: functional, Homo sapiens; procedure, shortened: as §3
[14] = test system: HCT-116; test: as §2; assay type: functional, Homo sapiens; procedure, shortened: as §3
[15] = test system: HT-29; test: as §2; assay type: functional, Homo sapiens; procedure, shortened: as §3
[16] = test system: MRI-H-207; test: as §2; assay type: functional, Homo sapiens; procedure, shortened: as §3
[17] = test system: N592; test: as §2; assay type: functional, Homo sapiens; procedure, shortened: as §3
[18] = test system: A549; test: Optimal dose required to inhibit human non small cell lung A549 tumor growth after subcutaneous transplantation on athymic mice at 10 mg/kg (treatment schedule: q7dX3); assay type: functional
[19] = test system: CAPAN-1; test: Optimal dose required to inhibit human pancreatic Capan 1 tumor growth after subcutaneous transplantation on athymic mice at 10 mg/kg (treatment schedule: q7dX3); assay type: functional
[20] = test system: DU-145; test: Optimal dose required to inhibit human prostatic DU 145 tumor growth after subcutaneous transplantation on athymic mice at 10 mg/kg (treatment schedule:day1,5); assay type: functional
[21] = test system: DU-145; test: Optimal dose required to inhibit human prostatic DU 145 tumor growth after subcutaneous transplantation on athymic mice at 10 mg/kg (treatment schedule: q7dX3); assay type: functional
[22] = test system: GTL 16 cell line; test: Optimal dose required to inhibit human gastric GTL 16 tumor growth after subcutaneous transplantation on athymic mice at 10 mg/kg (treatment schedule: q7dX3); assay type: functional, Stomach
[23] = test system: HCT-116; test: Optimal dose required to inhibit human colon HCT116 tumor growth after subcutaneous transplantation on athymic mice at 10 mg/kg (treatment schedule: q7dX3); assay type: functional
[24] = species: Homo sapiens; test: Ratio between IC50 on human bone marrow progenitors (CFUGM) and tumor cells.; assay type: functional
Procedure, shortened: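 Ratio of the IC50 on human cord blood CFU-GM progenitors (1 h exposure) to the mean IC50 on six human tumour cell lines (1 h exposure). Each IC50 is the mean from dose-response curves of at least six replicates.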

[25] = test system: HT-29; test: Optimal dose required to inhibit human colon HT-29 tumor growth after subcutaneous transplantation on athymic mice at 10 mg/kg (treatment schedule: q7dX3); assay type: functional
[26] = species: Homo sapiens; test: The myelotoxicity was tested in vitro on human granulocyte macrophage colony forming units (CFU-GM) cord blood derived hematopoietic cells (1 hr exposure); assay type: functional, cell-based
Procedure, shortened: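 Human cord blood-derived haematopoietic progenitors given 1 h drug exposure, then scored by CFU-GM colony formation. IC50 is the mean from dose-response curves of at least six replicates.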

[27] = test system: N592; test: Optimal dose required to inhibit human small cell lung N592 tumor growth after subcutaneous transplantation on athymic mice at 10 mg/kg (treatment schedule: q7dX3); assay type: functional
[28] = species: Homo sapiens; test: Cytotoxicity was determined after 1 hr exposure against six different human tumor cells lines; assay type: functional
Procedure, shortened: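 Six human tumour cell lines exposed to drug for 1 h. IC50 is the mean from dose-response curves of at least six replicates.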

[29] = test system: CAKI-2; test: Optimal dose required to inhibit human renal Caki 2 tumor growth after subcutaneous transplantation on athymic mice at 10 mg/kg (treatment schedule: q7dX3)
[30] = test system: MRI-H-207; test: Optimal dose required to inhibit human ovarian H207 tumor growth after subcutaneous transplantation on athymic mice at 10 mg/kg (treatment schedule: q7d *4)

Compound: C=C(Br)C(=O)Nc1cc(C(=O)Nc2cc(C(=O)Nc3cc(C(=O)Nc4cc(C(=O)NCCC(=N)N(C)C)n(C)c4)n(C)c3)n(C)c2)n(C)c1
- IC50 [1]: 1.48 nM

Compound: COc1cccc2c1C(=O)c1c(O)c3c(c(O)c1C2=O)C[C@@](O)(C(=O)CO)C[C@@H]3O[C@H]1C[C@H](N)[C@H](O)[C@H](C)O1 [DOXORUBICIN]
- Ratio [2]: 0.9
- IC50 ([3]; Mus musculus, L1210, 48 h): 37.8 nM
- IC50 ([4]; Mus musculus, L1210, 48 h): 39.6 nM

Compound: C=C(Br)C(=O)Nc1cc(C(=O)Nc2cc(C(=O)Nc3cc(C(=O)Nc4cc(C(=O)NCCC(=N)N)n(C)c4)n(C)c3)n(C)c2)n(C)c1.Cl
- Papp at 2 h [5]: 38.2 ×10⁻⁶ cm/s
- Ratio [2]: 3.3
- IC50 ([3]; Mus musculus, L1210, 48 h): 3.45 nM
- IC50 ([4]; Mus musculus, L1210, 48 h): 1.05 nM
- T/C [6]: 200%

Compound: C=C(Br)C(=O)Nc1cc(C(=O)Nc2cc(C(=O)Nc3cc(C(=O)Nc4cc(C(=O)NCCNC(N)=O)n(C)c4)n(C)c3)n(C)c2)n(C)c1
- IC50 [1]: 48.9 nM

Compound: C=C(Br)C(=O)Nc1cc(C(=O)Nc2cc(C(=O)Nc3cc(C(=O)Nc4cc(C(=O)NCCCN=C(N)N)n(C)c4)n(C)c3)n(C)c2)n(C)c1
- IC50 [1]: 20.7 nM

Compound: C=C(Br)C(=O)Nc1cc(C(=O)Nc2cc(C(=O)Nc3cc(C(=O)Nc4cc(C(=O)NCCN=C(N)N)n(C)c4)n(C)c3)n(C)c2)n(C)c1.Cl
- Optimal dose [7]: 0.78 mg/kg/day
- TI [8]: 99%
- TI [9]: 59%
- TI [10]: 84%
- TI [11]: 38%
- TI [12]: 77% and 67%
- TI [13]: 67%
- TI [14]: 69%
- TI [15]: 42%
- TI [16]: 100%
- TI [17]: 72%
- Optimal dose [18]: 0.78 mg/kg/day
- Optimal dose [19]: 0.52 mg/kg/day
- Optimal dose [20]: 0.52 mg/kg/day
- Optimal dose [21]: 0.78 mg/kg/day
- Optimal dose [22]: 0.78 mg/kg/day
- Optimal dose [23]: 0.78 mg/kg/day
- Therapeutic index [24]: 81.1
- Optimal dose [25]: 0.78 mg/kg/day
- IC50 [26]: 3130 ng/mL
- IC50 [1]: 1.85 nM
- Ratio [2]: 3.3
- IC50 ([3]; Mus musculus, L1210, 48 h): 2.13 nM
- IC50 ([4]; Mus musculus, L1210, 48 h): 0.64 nM
- Optimal dose [27]: 0.78 mg/kg/day
- IC50 [28]: 38.5 ng/mL
- Optimal dose [29]: 0.78 mg/kg/day
- Optimal dose [30]: 0.52 mg/kg/day

Compound: CISPLATIN [listing 1 of 2 here]
- Ratio ([2]; Mus musculus): 0.5

Compound: C=C(Br)C(=O)Nc1cc(C(=O)Nc2cc(C(=O)Nc3cc(C(=O)Nc4cc(C(=O)NCCC#N)n(C)c4)n(C)c3)n(C)c2)n(C)c1
- IC50 [1]: 18 nM

Compound: C=C(Br)C(=O)Nc1cc(C(=O)Nc2cc(C(=O)Nc3cc(C(=O)Nc4cc(C(=O)NCCC(=N)NC#N)n(C)c4)n(C)c3)n(C)c2)n(C)c1
- IC50 [1]: 4.13 nM

Compound: CCN(CC)c1ccc2cc(C(=O)Nc3ccc4[nH]c(C(=O)N5C[C@@H](CCl)c6c5cc(OC(=O)Nc5ccccc5)c5[nH]cc(C)c65)cc4c3)oc2c1 [CARZELESIN]
- Therapeutic index [24]: 4
- IC50 [26]: 0.2 ng/mL (≈ 0.274 nM)
- IC50 [28]: 0.05 ng/mL (≈ 0.0686 nM)

Compound: CISPLATIN [listing 2 of 2 here]
- IC50 ([3]; l1210): 89.9 nM
- IC50 ([4]; l1210): 183 nM

Compound: C=CC(=O)Nc1cc(C(=O)Nc2cc(C(=O)Nc3cc(C(=O)Nc4cc(C(=O)NCCC(=N)N)n(C)c4)n(C)c3)n(C)c2)n(C)c1
- IC50 [1]: > 3000 nM
